High-throughput results: PubChem BioAssay, Broad Institute
PglD DTNB: C. jejuni PglD acetyltransferase inhibitors, primary screen, biochemical, DTNB colorimetric, single point | inhibition, % at 12.5 µM | 0.098% of 360,000 active | AID 602405, 2012 | purified PglD enzyme, DTNB colorimetric CoA detection; in the data active = inhibition above about 16%, passing the limit was not always enough
Env fusion inh: inhibitors of HIV-1 Env-driven cell-cell fusion, primary screen, HeLa-JRFL effector, CEM21 target cells, luciferase. inhibition, % at 12.3 µM. 1.1% of 360,000 active. AID 651610, 2012;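 active = mean replicate inhibition score of at least 50 and every replicate individually at or above 50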;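 note: 0% = plate neutral controls and 100% = maraviroc near 300 nM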
Rtt109 HAT inh: inhibitors of C. albicans Rtt109/Vps75 HAT, primary screen, biochemical, ThioGlo CoA-SH fluorescence, plate reader; Histone acetyltransferase RTT109 (Candida albicans (strain SC5314 / ATCC MYA-2876)), …; purified Rtt109/Vps75, 4 h; inhibition, % at 34.9 µM; 0.16% of 330,000 active;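 active = inhibition of at least 50% in every replicate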
Glyco luc inh: increase of ERlucT glycosylation luciferase signal, primary screen, N-linked glycosylation inhibitor project, D54 ERlucT cells, luminescence, set 2. reporter increase, % at 12.5 µM. D54 ERlucT glycosylation luciferase reporter, 24 h; percent of 100 nM tunicamycin response. 0.23% of 360,000 active;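 active = mean luciferase reporter signal, scaled so untreated is 0 and the glycosylation-blocking control 100, at or above a set limit in every replicate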;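 note: luciferase carries N-glycosylation sites so blocking glycosylation raises the light; 0% = median of neutral control wells and 100% = median of 100 nM tunicamycin wells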
SR-BI DiI inh: inhibitors of SR-BI mediated HDL lipid uptake, primary screen, ldlA[mSR-BI] cells, fluorescence, single point. Scavenger receptor class B member 1 (Mus musculus), Q61009. ldlA[mSR-BI] CHO cells, DiI-HDL uptake fluorescence, 3 h. inhibition, % at 12.5 µM. 0.96% of 320,000 active;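 active = mean replicate inhibition of at least 70% and a set share of replicates each scoring 70 or more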;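 note: 0% = median of neutral control wells and 100% = median of positive control wells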
Target sequence (Q61009 whole entry, looked up): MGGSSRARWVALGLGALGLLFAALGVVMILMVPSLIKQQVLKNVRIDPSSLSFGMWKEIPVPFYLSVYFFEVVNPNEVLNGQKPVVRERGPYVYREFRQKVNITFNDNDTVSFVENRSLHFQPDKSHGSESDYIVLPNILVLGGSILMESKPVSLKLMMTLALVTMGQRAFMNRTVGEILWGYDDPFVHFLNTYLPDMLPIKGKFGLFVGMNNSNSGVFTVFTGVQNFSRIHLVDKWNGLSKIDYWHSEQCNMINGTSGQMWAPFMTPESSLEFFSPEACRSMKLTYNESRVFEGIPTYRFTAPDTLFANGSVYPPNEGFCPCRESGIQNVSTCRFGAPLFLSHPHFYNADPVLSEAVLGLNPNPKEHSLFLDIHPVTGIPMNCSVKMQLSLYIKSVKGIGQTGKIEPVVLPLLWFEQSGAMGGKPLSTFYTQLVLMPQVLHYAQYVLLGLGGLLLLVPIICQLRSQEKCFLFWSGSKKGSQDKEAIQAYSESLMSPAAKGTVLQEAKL
SR-BI uptake up: activators of SR-BI mediated DiI-HDL uptake, primary screen, ldlA[mSR-BI] CHO cells, DiI fluorescence; 3 h; 100 = double the neutral-control signal; activation, % at 12.5 µM; 0.096% of 320,000 active;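 active = mean replicate activation of at least 60% and every replicate at or above 60%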;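 note: 0% = median plate neutral-control signal and 100% = twice that signal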
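Material – SR-BI-overexpressing, LDLR-lacking CHO cells · Medium – BSA-supplemented, HEPES-buffered Ham's F12, pH 7.4 · Doses – single concentration · Times – compound with DiI-HDL co-incubation, 3 h at 37 °C · Measured by – bottom-read fluorescence, 550/595 nm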
Numbers without * were called inactive; . = no result given; [ ] = remark or other dose. Only some compounds are listed: those with a hit (about 1.9% of all), similar ones and a draw of the others.

SMILES	PglD DTNB	Env fusion inh	Rtt109 HAT inh	Glyco luc inh	SR-BI DiI inh	SR-BI uptake up
COc1ccc(S(=O)(=O)Nc2ccc3c(c2)C(=O)N([C@H](C)CO)C[C@@H](C)[C@H](CN(C)S(=O)(=O)c2cccs2)OCCCC[C@@H](C)O3)cc1	-1.5	1.6[16.7 µM]	.	.	.	.
COc1cccc(C(=O)NNC(=O)CCC(=O)O)c1	.	7.4	54.1*	-0.4	.	.
CCc1ccc(NC(=O)CCc2c(C)nn(-c3ccc(N4CCCCC4)nn3)c2C)cc1	4.6	-25.3	11.0	-2.1	80.9*	-80.9
O=C(Nc1cnn(Cc2ccc(Cl)cc2Cl)c1)c1cc(-c2cccs2)on1	.	-60.0	-14.8	-2.2	22.7	-22.7
Cc1cc(N2CCC(C(=O)N3CCN(c4cccc(C)c4C)CC3)CC2)n2ncnc2n1	-4.2	67.1*	7.6	-0.8	14.1	-14.1
COc1ccc(NC(=O)c2ccccc2Oc2ccccc2)c(OC)c1	-0.1	1.6	2.3	-1.6	55.9	-55.9
COc1cccc(NC(=O)c2ccc(NS(=O)(=O)c3cccs3)cc2)c1	10.2	7.9	-9.5	0.3	76.7*	-76.7
Cc1cccc(C)c1-n1nnnc1C(c1ccnc2ccccc12)N(Cc1ccccc1)Cc1ccccc1 (stereo not given)	.	90.1*	.	.	.	.
Cc1ccc(NC(=O)c2cc(-c3cc(Cl)ccc3C)n[nH]2)cc1NS(C)(=O)=O	1.2	65.0*	.	0.3	.	.
C=CCNC(=S)N/N=C/c1ccc(-c2ccc(Br)cc2)o1	.	7.6	-0.6	-1.1	81.7*	-81.7
CC(C)C(N)c1csc(NC(=O)Nc2cccc(C(F)(F)F)c2)n1 (stereo not given)	-0.4	-7.1	.	-2.5	.	.
COc1ccccc1S(=O)(=O)N[C@@H]1CC[C@@H](CCNC(=O)C2CCCCC2)O[C@H]1CO	-3.8	-50.9[16.7 µM]	.	.	.	.
C[C@H](CO)N1C[C@H](C)[C@H](CN(C)C(=O)C2CCCCC2)Oc2ncc(-c3cccnc3)cc2C1=O	.	-14.3[16.7 µM]	.	.	.	.
Cn1nnc2cc(NC(=O)Nc3ccccc3F)ccc21	0.9	-52.7	.	-10.0	.	.
Cc1ccc2nc(NCC(=O)O)nc(-c3ccccc3)c2c1	1.3	.	-6.7	3.6	38.0	-38.0
COc1ccc(-c2cn(CC[C@@H]3CC[C@H](NS(=O)(=O)c4ccccc4C)[C@@H](CO)O3)nn2)cc1	0.5	4.4[16.7 µM]	.	.	.	.
Cc1ccc(S(=O)(=O)N(C)C[C@@H]2Oc3c(NC(=O)c4ccncc4)cccc3C(=O)N([C@H](C)CO)C[C@@H]2C)cc1	-4.3	-50.4[16.7 µM]	.	.	.	.
O=C(NN=Cc1ccc(O)cc1O)c1ccccc1NS(=O)(=O)c1cccs1	-4.7	-2.8	0.9	-1.1	96.5*	-96.5
Cc1cc(CN2CCCCC2C(=O)Nc2ccc(Oc3cccnc3)cc2)oc1C (stereo not given)	-3.5	-8.9	-0.5	0.7	78.6*	.
CCOC(=O)N1CCN(C(=O)c2oc3ccc(S(=O)(=O)N4CC(C)CC(C)C4)cc3c2C)CC1 (stereo not given)	-2.7	61.7*	4.7	-3.2	-9.8	9.8
CC(C)(C)C(=O)Nc1ccc(NC(=O)c2ccco2)nc1	-3.3	63.0*	-7.4	-19.4	3.6	-3.6
COc1ccccc1NC(=O)Nc1nc(C(N)Cc2ccccc2)cs1 (stereo not given)	5.6	-24.7	.	-2.6	.	.
CN1\C(=C/C=C/C=C/C=[N+](C)C)C(C)(C)c2ccccc21	.	32.9	2.0	-2.8	-182.1	182.1*
O=C(NC[C@H]1CC[C@@H]2[C@@H](CN2Cc2cccc(Cl)c2)O1)C1CC1	.	-0.8[16.7 µM]	.	.	.	.
